bIAP inhibitor = blocks bovine intestinal alkaline phosphatase activity; inhibition, % at 20 µM; 190,000 tested, under 10 active; purified bovine IAP, CDP-star luminescence, 30 min;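 active = over 50% inhibition of intestinal alkaline phosphatase at 20 µM in the single-dose screen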
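System: purified bovine intestinal alkaline phosphatase (IAP) enzyme; Input: IAP diluted 1/65,000,000 in the well; Measured by: CDP-star luminescence signal; Compound dosing: 20 µM single dose; Incubation: 30 min reaction at room temperature.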
bIAP act = intestinal alkaline phosphatase (bovine) activation; actives 0.17% (n = 200,000); activation factor at 20 µM; purified bovine IAP, CDP-star luminescence, 30 min; active compounds read high; fold of DMSO-control signal, blank-subtracted;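 active = activation factor of 2 or more at 20 µM, a signal rise over negative controls twice the positive control's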
mIAP activ = increases mouse intestinal alkaline phosphatase activity. AID 2805. activation factor at 10 µM. muIAP, CDP-Star luminescence, 30 min; active compounds read high; 1 = vehicle-only enzyme signal, 0 = enzyme-free wells. actives 0.24% (n = 330,000);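 active = activation factor of at least 2 at 20 µM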
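also added = chemiluminescent substrate CDP-Star | test system = mouse IAP enzyme | signal = chemiluminescence readout | compound = DMSO-dissolved test compounds | incubation = 30 min at room temperature | benchmarks = DMSO wells, no-enzyme wells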
hIAP activ = increases human intestinal alkaline phosphatase activity; AID 2524; purified human IAP, CDP-Star luminescence, 30 min; active compounds read high; 1 = vehicle-only enzyme, 0 = enzyme-free background; P09923; actives 0.16% (n = 330,000); activation factor at 10 µM;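 active = activation factor of the enzyme at least 2-fold when tested at 20 µM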
Target sequence (P09923 whole entry, looked up): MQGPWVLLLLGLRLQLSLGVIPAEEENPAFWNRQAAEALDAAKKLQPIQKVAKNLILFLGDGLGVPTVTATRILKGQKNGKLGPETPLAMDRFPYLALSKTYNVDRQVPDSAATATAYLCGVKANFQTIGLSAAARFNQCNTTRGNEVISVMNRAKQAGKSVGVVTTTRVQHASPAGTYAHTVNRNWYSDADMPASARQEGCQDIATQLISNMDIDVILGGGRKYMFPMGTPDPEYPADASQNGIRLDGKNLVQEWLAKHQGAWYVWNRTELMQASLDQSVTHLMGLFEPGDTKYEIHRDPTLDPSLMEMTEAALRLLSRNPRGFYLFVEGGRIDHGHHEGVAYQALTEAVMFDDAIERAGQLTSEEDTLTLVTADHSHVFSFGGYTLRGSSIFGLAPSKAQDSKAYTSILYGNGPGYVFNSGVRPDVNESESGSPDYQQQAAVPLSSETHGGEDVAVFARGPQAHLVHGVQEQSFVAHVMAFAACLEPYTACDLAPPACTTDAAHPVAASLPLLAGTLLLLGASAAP
hIAP inh = human IAP inhibition | P09923 | purified IAP, CDP-Star luminescence, 30 min | inhibition, % at 10 µM | actives 0.12% (n = 330,000);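 active = inhibition reaching a set limit with compound at 10 µM in the primary screen, cut at about 35% in these data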
mIAP block = blocks mouse intestinal alkaline phosphatase | actives 0.2% (n = 330,000) | AID 2806 | inhibition, % at 10 µM | purified mouse IAP, CDP-Star luminescence, 30 min;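 active = inhibition of at least 40% at 10 µM in the primary screen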
Numbers stand for hits; . = inactive; / = not tested or not shown. Only some compounds are listed: those with a hit (about 0.79% of all), similar ones and a draw of the others.

SMILES | bIAP inhibitor | bIAP act | mIAP activ | hIAP activ | hIAP inh | mIAP block
Cc1ccc(NC(=S)Nc2ccc(OC(F)F)c(Cl)c2)cc1Cl | . | . | / | / | / | /
COc1cc(CNCCc2c[nH]c3ccccc23)ccc1OCc1ccc(F)cc1 | . | 2.9 | . | . | . | .
CC(=O)C1=C(C)NC(SCC(=O)c2ccc(Cl)c(Cl)c2)=C(C#N)C1c1ccco1 (stereo unspecified) | . | . | . | . | 35.0 | .
COc1ccccc1OC(=O)c1cc2ccccc2oc1=O | / | / | . | . | . | .
Cn1c(/C(C#N)=C(\O)c2cc(Cl)sc2Cl)nc2ccccc21 | / | / | . | . | . | .
O=C(COC(=O)/C=C/c1ccco1)NCCc1ccccc1 | . | . | . | . | . | .
CCCCCCCCC(=O)NC(NC(=S)N1CCOCC1)C(Cl)(Cl)Cl (stereo unspecified) | . | . | 3.4 | . | . | .
COc1ccc(NC(=O)C(C)N2C(=O)C3CC=C(Cl)CC3C2=O)cc1 (stereo unspecified) | / | / | . | . | . | .
CCc1cccc(C)c1NC(=O)CC1Oc2ccc(C)cc2NC1=O (stereo unspecified) | / | / | . | . | . | .
CC(C)N(Cc1nc(-c2ccc3c(c2)OCO3)no1)Cc1nccn1C | . | . | . | . | . | .
O=C(Nc1ccccc1)Nc1cccc2ccccc12 | / | / | 2.9 | . | . | .
C=CCNC(=S)NNC(=O)c1ccco1 | . | . | . | . | . | .
N#Cc1c(N)sc(=S)c2c1CCCCC2 | . | . | . | . | . | 48
COc1ccc(-c2c(C3=CCCCC3)oc3ccc(-c4ccc5c(c4)OCO5)cc23)cn1 | / | / | . | . | . | .
COc1ccc(N=C2NC(=O)/C(=C/c3ccco3)S2)cc1 | / | / | . | . | . | .
CCn1c(C)cc(/C=C2/SC(=S)NC2=O)c1C | . | . | . | . | . | 52
CCOc1ccc(NC(=O)CN2C(=O)COc3ccc(S(=O)(=O)N4CCCCC4)cc32)cc1 | / | / | . | . | . | .
CCOC(=O)c1cccnc1SCc1cc(=O)n2ccccc2n1 | . | . | . | . | . | .
CCN(CC)CCn1c(=N)n(CC(=O)c2ccc(C)cc2)c2ccccc21 | / | / | . | . | . | 41
FC(F)Sc1ccc(NC(=S)NC2CCCC2)cc1 | . | . | 2.56 | . | . | .
Cc1c(C(=O)Nc2ccc(S(=O)(=O)Nc3ncccn3)cc2)oc2ccc(F)cc12 | / | / | . | . | . | .
COc1ccc(Nc2nccc(N(C)C)c2C#N)cc1 | . | . | . | . | . | .
Cc1cccc(NC(=O)Nc2ccc3c(c2)CCC3)c1 | / | / | 2.88 | . | . | .
O=C(O)c1ccc(N2C(=O)/C(=C/C=C/c3ccccc3)SC2=S)cc1 | . | . | . | . | . | .
O=C1/C(=C\c2ccco2)NC(=S)N1c1ccccc1 | . | . | . | . | . | .
SMILES | bIAP inhibitor | bIAP act | mIAP activ | hIAP activ | hIAP inh | mIAP block
NC1=NC2(CCCCC2)N=C(Nc2ccc(Br)cc2)N1 | . | . | 4.3 | . | . | .
COc1ccc2[nH]c3c(c2c1)CCN1C(=O)C(CC(=O)NC/C=C(\C)CCC=C(C)C)C[C@H](C(=O)N2CCCCC2)[C@@]31C (stereo partly specified) | / | / | 2 | / | / | .
COc1cccc(NC(=O)Nc2ccc3c(c2)N(C)C(=O)CS3)c1 | . | . | 2.71 | . | . | .
Cc1ccc(C(=O)NC(=S)Nc2ccc(S(=O)(=O)N3CCN(C)CC3)cc2)cc1 | . | . | . | . | . | .
O=C(CN1CCc2cc3c(cc2C1)OCCCO3)Nc1cccc(Br)c1 | / | / | . | . | . | .
NC(CCCCc1ccccc1)c1cccc2ccccc12 (stereo unspecified) | / | / | . | . | . | .
CCOP(=O)(OCC)C(NC(=O)Nc1ccc(Cl)c(Cl)c1)c1ccccc1 (stereo unspecified) | . | . | 5 | . | . | .
COc1ccc(C(C(=O)NC2CCCC2)N(Cc2cccs2)C(=O)c2ccn[nH]2)cc1OC (stereo unspecified) | . | 2.3 | . | . | . | .
Cc1ccc(CC2CC(=O)N(c3cc(Cl)ccn3)C2=O)cc1 (stereo unspecified) | / | / | . | . | . | .
O=C(Nc1cccc(-c2cccc(F)c2)c1)C1CCN(Cc2ccc(CO)o2)CC1 | / | / | 2.1 | . | . | .

Compound activity from PubChem BioAssay.
